# pEC50, pIC50, pKi: −log10 of the molar value.
# Experiments:
# TGF-beta receptor type-1 [1] = target: T1, TGF-beta receptor type-1 (Homo sapiens, UniProt P36897); assay: Binding affinity to human TGFBR1
# T1 sequence (P36897 whole entry): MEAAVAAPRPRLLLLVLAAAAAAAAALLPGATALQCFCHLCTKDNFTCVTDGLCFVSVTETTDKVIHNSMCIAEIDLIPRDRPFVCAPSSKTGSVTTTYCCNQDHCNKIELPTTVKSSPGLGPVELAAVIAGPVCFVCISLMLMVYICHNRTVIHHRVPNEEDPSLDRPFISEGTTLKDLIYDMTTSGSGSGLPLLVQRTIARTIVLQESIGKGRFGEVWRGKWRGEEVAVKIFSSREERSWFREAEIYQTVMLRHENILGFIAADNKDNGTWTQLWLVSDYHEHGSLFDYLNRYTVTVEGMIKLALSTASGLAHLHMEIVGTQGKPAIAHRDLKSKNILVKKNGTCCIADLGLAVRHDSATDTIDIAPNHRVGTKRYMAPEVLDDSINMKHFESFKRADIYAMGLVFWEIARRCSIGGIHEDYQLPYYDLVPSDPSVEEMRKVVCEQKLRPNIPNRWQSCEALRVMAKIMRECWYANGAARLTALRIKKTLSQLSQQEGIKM
# TGF-beta receptor type-1 [2] = target: T1, TGF-beta receptor type-1; assay: Inhibition of TGFBR1 transfected in human HepG2 cells after 24 hrs by plasminogen activator inhibitor-luciferase reporter gene assay; assay type: cell-based
# [3] = target: Mitogen-activated protein kinase 14 (Homo sapiens, UniProt Q16539); assay: Inhibition of p38alpha
# Mitogen-activated protein kinase 14, sequence (Q16539 whole entry): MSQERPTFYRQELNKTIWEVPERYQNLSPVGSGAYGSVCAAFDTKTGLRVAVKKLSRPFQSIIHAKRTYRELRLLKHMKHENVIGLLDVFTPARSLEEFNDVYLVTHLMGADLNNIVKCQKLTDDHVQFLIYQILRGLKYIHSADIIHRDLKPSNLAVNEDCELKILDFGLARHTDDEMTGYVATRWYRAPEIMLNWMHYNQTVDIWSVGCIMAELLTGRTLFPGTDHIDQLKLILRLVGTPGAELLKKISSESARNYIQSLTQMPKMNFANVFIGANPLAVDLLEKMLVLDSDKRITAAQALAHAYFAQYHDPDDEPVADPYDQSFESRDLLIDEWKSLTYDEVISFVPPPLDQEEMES
# [4] = Half life in iv dosed Sprague-Dawley rat; assay type: ADME, organism-based; conditions: in vivo
# Method in brief: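 Half-life was measured in fasted male Sprague–Dawley rats and is the mean of 4 iv experiments. Depending on the compound, the vehicle was 20% captisol or NMP/H₂O (1/1).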
# [5] = Bioavailability in iv and po dosed Sprague-Dawley rat; assay type: ADME, organism-based; conditions: in vivo
# Method in brief: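 Fasted male Sprague–Dawley rats were dosed iv and po. […] Depending on the compound, the vehicle was 20% captisol or NMP/H₂O (1/1).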
Compound,pKi (TGF-beta receptor type-1 [1]),pEC50 (TGF-beta receptor type-1 [2]),pEC50 [3],pIC50 (TGF-beta receptor type-1 [2]),pIC50 [3],half-life [4] [h],bioavailability [5] [%]
Cc1nc(-c2nc(N)[nH]c2-c2ccc3nccnc3c2)ccc1F,9.15,–,–,7.47,4.90,0.6,28
CC(=O)Nc1nc(-c2ccc(F)c(C)n2)c(-c2ccc3ncnn3c2)[nH]1,8.68,6.95,4.55,–,–,–,–
Cc1nc(-c2nc(N3CCN(S(C)(=O)=O)CC3)[nH]c2-c2ccc3ncnn3c2)ccc1F,8.52,6.38,4.39,–,–,–,–
CCC(=O)Nc1nc(-c2ccc(F)c(C)n2)c(-c2ccc3nccnc3c2)[nH]1,8.06,6.81,4.87,–,–,–,–
CC(=O)Nc1nc(-c2cccc(C)n2)c(-c2ccc3ncnn3c2)[nH]1,8.53,6.78,4.24,–,–,7.1,100
Cc1nc(-c2nc(N3CCCCC3)[nH]c2-c2ccc3ncnn3c2)ccc1F,7.27,–,–,–,–,–,–
CC(=O)N1CCN(c2nc(-c3ccc(F)c(C)n3)c(-c3ccc4ncnn4c3)[nH]2)CC1,7.82,5.91,4.85,–,–,–,–
CC(=O)Nc1nc(-c2ccc(F)c(C)n2)c(-c2ccc3nccnc3c2)[nH]1,–,6.74,4.83,–,–,7.8,66

# Further lines, with some results ahead:
pKi (TGF-beta receptor type-1 [1]),pEC50 (TGF-beta receptor type-1 [2]),pEC50 [3],Compound,pIC50 (TGF-beta receptor type-1 [2]),pIC50 [3],half-life [4] [h],bioavailability [5] [%]
9.48,7.10,4.66,Cc1cccc(-c2nc(N)sc2-c2ccc3nccnc3c2)n1,–,–,7.4,87
8.14,7.21,4.82,COCC(=O)Nc1nc(-c2ccc(F)c(C)n2)c(-c2ccc3nccnc3c2)[nH]1,–,–,–,–
7.79,6.46,4.96,Cc1nc(-c2nc(N3CCN(C)CC3)[nH]c2-c2ccc3ncnn3c2)ccc1F,–,–,–,–
< 4.55,–,–,Cc1nc(-c2nc(NC(=O)C(C)C)[nH]c2-c2ccc3nccnc3c2)ccc1F,–,–,–,–
7.72,6.83,4.83,COCCC(=O)Nc1nc(-c2ccc(F)c(C)n2)c(-c2ccc3nccnc3c2)[nH]1,–,–,13.2,41
7.82,6.29,4.33,Cc1nc(-c2nc(N3CCOCC3)[nH]c2-c2ccc3ncnn3c2)ccc1F,–,–,0.4,25

# From ChEMBL document CHEMBL1143371, “2-Aminoimidazoles inhibitors of TGF-beta receptor 1” (Bioorg Med Chem Lett, 2009)
